ChEMBL document CHEMBL4406880, “Design, synthesis, and bioactivity of dihydropyrimidine derivatives as kinesin spindle protein inhibitors” (Bioorg Med Chem, 2019)

Assays:
Type in all cases: functional
A549 = assay: Growth inhibition of human A549/ATCC cells assessed as growth percentage at 10 uM incubated for 48 hrs by sulforhodamine B assay relative to control; conditions: A549, 48 h, read-out: Activity
Outline: (§1)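 NCI-60 one-dose screen: cells in RPMI 1640 with 5% FBS and 2 mM L-glutamine, plated at 5,000–40,000 cells/well and preincubated 24 h at 37 °C, 5% CO2. Compound is added from a DMSO stock to a final 10 µM and incubated 48 h. Cells are TCA-fixed and stained with sulforhodamine B, read at 515 nm. Output is % growth versus untreated control, with a time-zero plate.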

EKVX = assay: Growth inhibition of human EKVX cells assessed as growth percentage at 10 uM incubated for 48 hrs by sulforhodamine B assay relative to control; conditions: read-out: Activity; outline: as §1
K562 = assay: Growth inhibition of human K562 cells assessed as growth percentage at 10 uM incubated for 48 hrs by sulforhodamine B assay relative to control; conditions: K562, 48 h, read-out: Activity
Outline: (§2)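 NCI-60 one-dose screen. Cells in RPMI 1640 with 5% FBS and 2 mM L-glutamine, seeded at 5,000–40,000 cells/well according to doubling time, and preincubated overnight at 37 °C, 5% CO2. A time-zero plate was TCA-fixed at drug addition. Compound from DMSO stock, final 10 µM, 48 h; DMSO vehicle controls. Fixation with TCA, 10% final (16% for suspension cells). SRB stain, Tris solubilization, A515. Result given as % growth versus untreated cells.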

HOP-92 = assay: Growth inhibition of human HOP92 cells assessed as growth percentage at 10 uM incubated for 48 hrs by sulforhodamine B assay relative to control; conditions: HOP-92, 48 h, read-out: Activity; outline: as §2
NCI-H226 = assay: Growth inhibition of human NCI-H226 cells assessed as growth percentage at 10 uM incubated for 48 hrs by sulforhodamine B assay relative to control; conditions: NCI-H226, 48 h, read-out: Activity; outline: as §2
NCI-H23 = assay: Growth inhibition of human NCI-H23 cells assessed as growth percentage at 10 uM incubated for 48 hrs by sulforhodamine B assay relative to control; conditions: NCI-H23, 48 h, read-out: Activity; outline: as §2
HCC 2998 = assay: Growth inhibition of human HCC2998 cells assessed as growth percentage at 10 uM incubated for 48 hrs by sulforhodamine B assay relative to control; conditions: HCC 2998, 48 h, read-out: Activity; outline: as §1
HCT-15 = assay: Growth inhibition of human HCT15 cells assessed as growth percentage at 10 uM incubated for 48 hrs by sulforhodamine B assay relative to control; conditions: HCT-15, 48 h, read-out: Activity; outline: as §1
KM12 = assay: Growth inhibition of human KM12 cells assessed as growth percentage at 10 uM incubated for 48 hrs by sulforhodamine B assay relative to control; conditions: KM12, 48 h, read-out: Activity; outline: as §2
SF-268 = assay: Growth inhibition of human SF268 cells assessed as growth percentage at 10 uM incubated for 48 hrs by sulforhodamine B assay relative to control; conditions: SF-268, 48 h, read-out: Activity
Outline: (§3)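 NCI-60 single-dose screen. Cells were grown in RPMI 1640 with 5% FBS and 2 mM L-glutamine and plated at 5,000–40,000 cells/well. After an overnight preincubation at 37 °C in 5% CO2, compound was added at a final 10 µM from a DMSO stock, with DMSO/PBS controls. After 48 h, cells were TCA-fixed and stained with 0.4% SRB, and absorbance was read at 515 nm. Growth is given as a percentage of untreated control.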

SF-539 = assay: Growth inhibition of human SF539 cells assessed as growth percentage at 10 uM incubated for 48 hrs by sulforhodamine B assay relative to control; conditions: SF-539, 48 h, read-out: Activity; outline: as §3
SNB-75 = assay: Growth inhibition of human SNB75 cells assessed as growth percentage at 10 uM incubated for 48 hrs by sulforhodamine B assay relative to control; conditions: SNB-75, 48 h, read-out: Activity; outline: as §3
Malme-3M = assay: Growth inhibition of human MALME-3M cells assessed as growth percentage at 10 uM incubated for 48 hrs by sulforhodamine B assay relative to control; conditions: read-out: Activity; outline: as §2
M14 = assay: Growth inhibition of human M14 cells assessed as growth percentage at 10 uM incubated for 48 hrs by sulforhodamine B assay relative to control; conditions: M14, 48 h, read-out: Activity; outline: as §2
MDA-MB-435 = assay: Growth inhibition of human MDA-MB-435 cells assessed as growth percentage at 10 uM incubated for 48 hrs by sulforhodamine B assay relative to control; conditions: MDA-MB-435, 48 h, read-out: Activity; outline: as §2
IGROV-1 = assay: Growth inhibition of human IGROV1 cells assessed as growth percentage at 10 uM incubated for 48 hrs by sulforhodamine B assay relative to control; conditions: IGROV-1, 48 h, read-out: Activity; outline: as §2
OVCAR-5 = assay: Growth inhibition of human OVCAR5 cells assessed as growth percentage at 10 uM incubated for 48 hrs by sulforhodamine B assay relative to control; conditions: OVCAR-5, 48 h, read-out: Activity; outline: as §3
NCI/ADR-RES = assay: Growth inhibition of human NCI/ADR-RES cells assessed as growth percentage at 10 uM incubated for 48 hrs by sulforhodamine B assay relative to control; conditions: read-out: Activity; outline: as §2
786-0 = assay: Growth inhibition of human 786-0 cells assessed as growth percentage at 10 uM incubated for 48 hrs by sulforhodamine B assay relative to control; conditions: 786-0, 48 h, read-out: Activity; outline: as §1
CAKI-1 = assay: Growth inhibition of human Caki1 cells assessed as growth percentage at 10 uM incubated for 48 hrs by sulforhodamine B assay relative to control; conditions: CAKI-1, 48 h, read-out: Activity; outline: as §1
RXF 393 = assay: Growth inhibition of human RXF393 cells assessed as growth percentage at 10 uM incubated for 48 hrs by sulforhodamine B assay relative to control; conditions: RXF 393, 48 h, read-out: Activity; outline: as §3
TK-10 = assay: Growth inhibition of human TK10 cells assessed as growth percentage at 10 uM incubated for 48 hrs by sulforhodamine B assay relative to control; conditions: TK-10, 48 h, read-out: Activity; outline: as §3
UO-31 = assay: Growth inhibition of human UO31 cells assessed as growth percentage at 10 uM incubated for 48 hrs by sulforhodamine B assay relative to control; conditions: UO-31, 48 h, read-out: Activity; outline: as §3
MCF7 = assay: Growth inhibition of human MCF7 cells assessed as growth percentage at 10 uM incubated for 48 hrs by sulforhodamine B assay relative to control; conditions: MCF7, 48 h, read-out: Activity; outline: as §2
T47D = assay: Growth inhibition of human T47D cells assessed as growth percentage at 10 uM incubated for 48 hrs by sulforhodamine B assay relative to control; conditions: read-out: Activity; outline: as §3
MDA-MB-468 = assay: Growth inhibition of human MDA-MB-468 cells assessed as growth percentage at 10 uM incubated for 48 hrs by sulforhodamine B assay relative to control; conditions: MDA-MB-468, 48 h, read-out: Activity; outline: as §2

SMILES	growth at 10 µM (A549)	growth at 10 µM (EKVX)	growth at 10 µM (K562)	growth at 10 µM (HOP-92)	growth at 10 µM (NCI-H226)	growth at 10 µM (NCI-H23)	growth at 10 µM (HCC 2998)	growth at 10 µM (HCT-15)	growth at 10 µM (KM12)	growth at 10 µM (SF-268)	growth at 10 µM (SF-539)	growth at 10 µM (SNB-75)	growth at 10 µM (Malme-3M)	growth at 10 µM (M14)	growth at 10 µM (MDA-MB-435)	growth at 10 µM (IGROV-1)	growth at 10 µM (OVCAR-5)	growth at 10 µM (NCI/ADR-RES)	growth at 10 µM (786-0)	growth at 10 µM (CAKI-1)	other results
CC(=O)C1=C(C)NC(=O)NC1c1ccc2c(c1)OCO2 (racemic)	103%	101%	104%	102%	99.6%	101%	107%	106%	110%	107%	102%	94.1%	104%	104%	105%	103%	102%	106%	105%	91.4%	growth at 10 µM (RXF 393): 95.2%; growth at 10 µM (TK-10): 103%; growth at 10 µM (UO-31): 83.4%; growth at 10 µM (MCF7): 96.9%; growth at 10 µM (T47D): 91.8%; growth at 10 µM (MDA-MB-468): 105%
CC1=C(C(=O)OC(C)C)C(c2ccc3c(c2)OCO3)NC(=S)N1 (racemic)	104%	94.4%	107%	96.6%	84.1%	99.2%	115%	100%	108%	103%	98.9%	95.2%	95.9%	99%	106%	99.9%	105%	101%	104%	93.8%	growth at 10 µM (RXF 393): 106%; growth at 10 µM (TK-10): 98%; growth at 10 µM (UO-31): 84.5%; growth at 10 µM (MCF7): 98.7%; growth at 10 µM (T47D): 91.4%; growth at 10 µM (MDA-MB-468): 115%
CC1=C(C(=O)OC(C)C)C(c2ccc3c(c2)OCO3)NC(=O)N1 (racemic)	106%	96.1%	119%	111%	101%	98.8%	116%	99.7%	106%	104%	100%	105%	99.6%	104%	110%	101%	103%	105%	102%	93.9%	growth at 10 µM (RXF 393): 113%; growth at 10 µM (TK-10): 98.8%; growth at 10 µM (UO-31): 84.9%; growth at 10 µM (MCF7): 96.5%; growth at 10 µM (T47D): 101%; growth at 10 µM (MDA-MB-468): 104%
CC(=O)C1=C(C)Nc2nc3ccccc3n2C1c1ccc2c(c1)OCO2 (racemic)	99%	110%	82.9%	91%	103%	106%	111%	98.2%	96.4%	105%	99.7%	88.2%	105%	105%	93.1%	106%	113%	102%	100%	88.3%	growth at 10 µM (RXF 393): 108%; growth at 10 µM (TK-10): 104%; growth at 10 µM (UO-31): 89.3%; growth at 10 µM (MCF7): 96.4%; growth at 10 µM (T47D): 86.3%; growth at 10 µM (MDA-MB-468): 109%
O=C1C2=C(NC(=S)NC2c2ccc3c(c2)OCO3)c2ccccc21 (racemic)	107%	102%	103%	95%	92.6%	98.5%	106%	105%	109%	91.8%	105%	81%	106%	110%	107%	104%	106%	103%	108%	87.4%	growth at 10 µM (RXF 393): 107%; growth at 10 µM (TK-10): 102%; growth at 10 µM (UO-31): 77%; growth at 10 µM (MCF7): 96.8%; growth at 10 µM (T47D): 99%; growth at 10 µM (MDA-MB-468): 108%
